This is an account of results in ChEMBL document CHEMBL4265907, “Design, synthesis and pharmacological evaluation of N4,N6-disubstituted pyrimidine-4,6-diamine derivatives as potent EGFR inhibitors in non-small cell lung cancer” (Eur J Med Chem, 2018).

Molecules are shown by their SMILES.

Experiment [1] addresses RAC-alpha serine/threonine-protein kinase (Homo sapiens) (UniProt P31749). Description: Inhibition of recombinant human N-terminal His-tagged full length human AKT1 (1 to 480 residues) expressed in baculovirus infected Sf9 insect cells at 1 uM using FAM-labeled peptide as substrate after 10 mins by mobility shift assay relative to control. An outline of the steps:
(§1)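 Caliper mobility-shift kinase assay. Kinase in kinase base buffer was preincubated with compound for 10 min at room temperature. FAM-labelled peptide and ATP at Km were then added, and the reaction ran at 28 °C until quenched with buffer. Screening concentration was 1 µM. Percent inhibition = (max − conversion)/(max − min) × 100, with DMSO as max and a low control as min.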

The target in experiment [2] is High affinity nerve growth factor receptor (Homo sapiens) (UniProt P04629). Description: Inhibition of N-terminal GST-tagged human TRKA cytoplasmic domain (436 to 790 residues) expressed in baculovirus expression system at 1 uM using FAM-labeled peptide as substrate after 10 mins by mobility shift assay relative to control. An outline of the steps:
as §1

The target of experiment [3] is Proto-oncogene tyrosine-protein kinase receptor Ret (Homo sapiens) (UniProt P07949). Description: Inhibition of N-terminal GST-tagged human RET cytoplasmic domain (658 to 1114 residues) expressed in baculovirus expression system at 1 uM using FAM-labeled peptide as substrate after 10 mins by mobility shift assay relative to control. An outline of the steps:
as §1

The target in experiment [4] is Fibroblast growth factor receptor 2 (Homo sapiens) (UniProt P21802). Description: Inhibition of N-terminal GST-tagged human FGFR2 cytoplasmic domain (399 to 821 residues) expressed in baculovirus expression system at 1 uM using FAM-labeled peptide as substrate after 10 mins by mobility shift assay relative to control. An outline of the steps: as §1
For experiment [5], the target named is T1, Mitogen-activated protein kinase kinase kinase kinase 2 (Homo sapiens) (UniProt Q12851).
T1 sequence (whole entry): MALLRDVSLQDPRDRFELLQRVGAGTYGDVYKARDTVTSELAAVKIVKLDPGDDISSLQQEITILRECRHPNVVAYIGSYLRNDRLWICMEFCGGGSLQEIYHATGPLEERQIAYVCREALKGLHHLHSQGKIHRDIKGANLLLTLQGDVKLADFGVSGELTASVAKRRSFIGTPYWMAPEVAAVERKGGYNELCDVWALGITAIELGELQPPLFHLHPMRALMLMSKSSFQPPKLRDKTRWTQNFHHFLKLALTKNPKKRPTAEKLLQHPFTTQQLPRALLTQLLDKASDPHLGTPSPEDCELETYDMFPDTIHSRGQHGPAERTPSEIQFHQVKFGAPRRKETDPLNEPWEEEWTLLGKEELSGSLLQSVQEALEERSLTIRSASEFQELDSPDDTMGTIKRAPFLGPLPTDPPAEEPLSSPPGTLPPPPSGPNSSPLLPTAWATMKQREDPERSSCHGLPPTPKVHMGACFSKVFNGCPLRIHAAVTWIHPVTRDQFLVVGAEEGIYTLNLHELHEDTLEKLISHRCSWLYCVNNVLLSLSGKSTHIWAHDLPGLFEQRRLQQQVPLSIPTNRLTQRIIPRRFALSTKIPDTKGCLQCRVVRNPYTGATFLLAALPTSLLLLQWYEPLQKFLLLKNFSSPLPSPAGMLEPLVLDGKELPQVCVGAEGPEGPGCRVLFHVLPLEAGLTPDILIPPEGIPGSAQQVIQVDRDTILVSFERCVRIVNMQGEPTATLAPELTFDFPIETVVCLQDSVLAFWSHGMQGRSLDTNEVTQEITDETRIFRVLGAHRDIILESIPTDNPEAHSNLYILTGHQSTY
Kind of experiment: Inhibition of human N-terminal GST-tagged full length MAP4K2 (1 to 820 residues) expressed in baculovirus expression system at 1 uM using FAM-labeled peptide as substrate after 10 mins by mobility shift assay relative to control. An outline of the steps: as §1

The target in experiment [6] is Proto-oncogene tyrosine-protein kinase Src (Homo sapiens) (UniProt P12931). Description: Inhibition of N-terminal GST-tagged full length human SRC cytoplasmic domain (1 to 536 residues) expressed in baculovirus expression system at 1 uM using FAM-labeled peptide as substrate after 10 mins by mobility shift assay relative to control. An outline of the steps:
as §1

For experiment [7], the target named is Fibroblast growth factor receptor 1 (Homo sapiens) (UniProt P11362). Description: Inhibition of N-terminal GST-tagged human FGFR1 cytoplasmic domain (398 to 822 residues) expressed in baculovirus expression system at 1 uM using FAM-labeled peptide as substrate after 10 mins by mobility shift assay relative to control. An outline of the steps: as §1
The target in experiment [8] is T2, Aurora kinase A (Homo sapiens) (UniProt O14965).
T2 sequence (whole entry): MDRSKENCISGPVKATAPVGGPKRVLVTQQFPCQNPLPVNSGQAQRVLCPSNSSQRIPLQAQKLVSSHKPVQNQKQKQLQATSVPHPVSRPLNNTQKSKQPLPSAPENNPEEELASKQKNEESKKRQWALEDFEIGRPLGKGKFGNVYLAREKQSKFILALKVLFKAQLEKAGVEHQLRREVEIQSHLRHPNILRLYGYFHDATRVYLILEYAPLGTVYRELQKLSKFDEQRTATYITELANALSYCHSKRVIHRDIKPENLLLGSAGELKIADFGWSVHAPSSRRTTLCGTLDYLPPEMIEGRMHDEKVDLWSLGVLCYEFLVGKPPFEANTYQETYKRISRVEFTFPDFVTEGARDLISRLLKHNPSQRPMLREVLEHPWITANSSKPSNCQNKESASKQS
Description: Inhibition of human N-terminal GST-tagged AURA (1 to 403 residues) expressed in baculovirus expression system at 1 uM using FAM-labeled peptide as substrate after 10 mins by mobility shift assay relative to control. An outline of the steps: as §1

In experiment [9] the target is Platelet-derived growth factor receptor alpha (Homo sapiens) (UniProt P16234). Kind of experiment: Inhibition of recombinant human GST-tagged PDGFRalpha cytoplasmic domain (550 to 1089 residues) expressed in baculovirus expression system at 1 uM using FAM-labeled peptide as substrate after 10 mins by mobility shift assay relative to control. An outline of the steps:
as §1

The target in experiment [10] is Vascular endothelial growth factor receptor 2 (Homo sapiens) (UniProt P35968). Description: Inhibition of N-terminal GST-tagged human KDR cytoplasmic domain (790 to 1356 residues) expressed in baculovirus expression system at […] using FAM-labeled peptide as substrate after 10 mins by mobility shift assay relative to control. An outline of the steps:
as §1

Experiment [11] addresses Receptor tyrosine-protein kinase erbB-2 (Homo sapiens) (UniProt P04626). Kind of experiment: Inhibition of N-terminal His-tagged human HER2 cytoplasmic domain (676 to 1255 residues) expressed in baculovirus expression system at 1 uM using FAM-labeled peptide as substrate after 10 mins by mobility shift assay relative to control. An outline of the steps:
as §1

Experiment [12] addresses Serine/threonine-protein kinase B-raf (Homo sapiens) (UniProt P15056). Kind of experiment: Inhibition of recombinant human GST-tagged full length BRAF expressed in baculovirus expression system at 1 uM using FAM-labeled peptide as substrate after 10 mins by mobility shift assay relative to control. An outline of the steps:
as §1

Experiment [13] deals with Non-receptor tyrosine-protein kinase TYK2 (Homo sapiens) (UniProt P29597). Kind of experiment: Inhibition of human N-terminal GST-tagged TYK2 catalytic domain (871 to 1187 residues) expressed in baculovirus expression system at 1 uM using FAM-labeled peptide as substrate after 10 mins by mobility shift assay relative to control. An outline of the steps: as §1

Platelet-derived growth factor receptor alpha (Homo sapiens), sequence (P16234 whole entry, the tested form may be a part): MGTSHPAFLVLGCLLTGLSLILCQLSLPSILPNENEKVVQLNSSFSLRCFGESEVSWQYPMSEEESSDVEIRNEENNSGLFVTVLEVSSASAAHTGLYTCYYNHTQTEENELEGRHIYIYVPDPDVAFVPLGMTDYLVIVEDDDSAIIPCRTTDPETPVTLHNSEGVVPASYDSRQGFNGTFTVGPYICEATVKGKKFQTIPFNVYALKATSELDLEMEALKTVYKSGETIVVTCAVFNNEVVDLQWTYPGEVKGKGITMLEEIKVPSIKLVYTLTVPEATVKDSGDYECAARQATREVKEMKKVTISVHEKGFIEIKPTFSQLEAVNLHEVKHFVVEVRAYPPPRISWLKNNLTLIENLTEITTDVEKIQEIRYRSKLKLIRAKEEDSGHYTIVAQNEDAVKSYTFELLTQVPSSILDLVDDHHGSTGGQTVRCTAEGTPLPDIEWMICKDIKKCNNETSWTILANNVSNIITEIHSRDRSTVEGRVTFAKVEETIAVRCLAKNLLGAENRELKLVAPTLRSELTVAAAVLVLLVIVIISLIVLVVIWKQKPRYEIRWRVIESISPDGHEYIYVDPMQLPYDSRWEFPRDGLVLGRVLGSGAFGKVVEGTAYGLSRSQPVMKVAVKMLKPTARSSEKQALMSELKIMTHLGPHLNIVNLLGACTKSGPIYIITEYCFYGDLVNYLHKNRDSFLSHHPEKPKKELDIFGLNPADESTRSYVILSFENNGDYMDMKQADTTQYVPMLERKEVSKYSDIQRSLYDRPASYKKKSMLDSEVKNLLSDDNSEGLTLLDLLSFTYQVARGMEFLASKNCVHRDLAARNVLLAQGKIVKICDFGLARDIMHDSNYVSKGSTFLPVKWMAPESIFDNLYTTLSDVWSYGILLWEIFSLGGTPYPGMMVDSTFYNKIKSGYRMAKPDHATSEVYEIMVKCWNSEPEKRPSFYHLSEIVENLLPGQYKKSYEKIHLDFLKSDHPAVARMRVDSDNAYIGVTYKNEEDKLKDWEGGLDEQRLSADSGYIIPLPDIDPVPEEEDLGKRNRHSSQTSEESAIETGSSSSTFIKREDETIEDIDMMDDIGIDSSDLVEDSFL
High affinity nerve growth factor receptor (Homo sapiens), sequence (P04629 33-796 limits assumed): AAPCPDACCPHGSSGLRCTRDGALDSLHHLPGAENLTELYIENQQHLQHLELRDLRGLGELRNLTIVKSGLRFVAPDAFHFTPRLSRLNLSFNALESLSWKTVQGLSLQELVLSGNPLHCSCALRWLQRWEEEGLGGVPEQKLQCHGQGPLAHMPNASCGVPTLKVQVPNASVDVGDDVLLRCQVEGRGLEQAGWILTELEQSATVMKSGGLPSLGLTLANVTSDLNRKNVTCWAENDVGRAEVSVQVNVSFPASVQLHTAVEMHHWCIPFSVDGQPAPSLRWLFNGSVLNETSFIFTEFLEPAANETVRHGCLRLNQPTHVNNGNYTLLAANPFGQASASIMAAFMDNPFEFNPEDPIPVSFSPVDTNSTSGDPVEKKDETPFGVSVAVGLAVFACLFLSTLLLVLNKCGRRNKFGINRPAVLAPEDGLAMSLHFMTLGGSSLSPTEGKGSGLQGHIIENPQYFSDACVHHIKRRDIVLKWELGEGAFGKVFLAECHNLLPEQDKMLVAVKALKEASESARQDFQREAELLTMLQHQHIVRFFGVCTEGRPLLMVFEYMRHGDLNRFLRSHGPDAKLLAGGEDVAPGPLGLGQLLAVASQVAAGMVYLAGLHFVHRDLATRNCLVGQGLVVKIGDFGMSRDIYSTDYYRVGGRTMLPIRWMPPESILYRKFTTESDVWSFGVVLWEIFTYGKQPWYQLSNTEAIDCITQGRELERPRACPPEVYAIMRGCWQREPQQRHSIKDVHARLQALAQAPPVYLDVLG
Fibroblast growth factor receptor 2 (Homo sapiens), sequence (P21802 22-821 limits assumed): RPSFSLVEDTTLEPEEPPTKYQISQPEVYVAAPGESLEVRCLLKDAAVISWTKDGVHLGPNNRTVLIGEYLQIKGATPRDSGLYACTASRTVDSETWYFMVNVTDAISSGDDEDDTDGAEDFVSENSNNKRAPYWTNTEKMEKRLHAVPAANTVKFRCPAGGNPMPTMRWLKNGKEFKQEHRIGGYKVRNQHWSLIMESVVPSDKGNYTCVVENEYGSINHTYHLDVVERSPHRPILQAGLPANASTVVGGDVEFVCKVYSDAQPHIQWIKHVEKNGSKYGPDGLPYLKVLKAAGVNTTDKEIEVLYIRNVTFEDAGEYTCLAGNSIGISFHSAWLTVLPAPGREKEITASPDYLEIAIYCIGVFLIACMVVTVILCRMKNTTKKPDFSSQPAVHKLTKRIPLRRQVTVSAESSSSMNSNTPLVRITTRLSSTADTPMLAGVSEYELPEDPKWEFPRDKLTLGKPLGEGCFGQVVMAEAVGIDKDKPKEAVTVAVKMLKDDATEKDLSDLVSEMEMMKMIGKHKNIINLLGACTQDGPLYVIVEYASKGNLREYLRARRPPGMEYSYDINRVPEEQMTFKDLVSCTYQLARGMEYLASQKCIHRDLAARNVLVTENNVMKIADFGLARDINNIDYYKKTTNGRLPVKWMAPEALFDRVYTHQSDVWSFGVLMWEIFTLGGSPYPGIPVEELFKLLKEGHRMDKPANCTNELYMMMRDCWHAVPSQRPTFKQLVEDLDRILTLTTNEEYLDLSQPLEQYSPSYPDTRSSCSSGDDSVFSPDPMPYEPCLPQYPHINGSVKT
Vascular endothelial growth factor receptor 2 (Homo sapiens), sequence (P35968 whole entry, the tested form may be a part): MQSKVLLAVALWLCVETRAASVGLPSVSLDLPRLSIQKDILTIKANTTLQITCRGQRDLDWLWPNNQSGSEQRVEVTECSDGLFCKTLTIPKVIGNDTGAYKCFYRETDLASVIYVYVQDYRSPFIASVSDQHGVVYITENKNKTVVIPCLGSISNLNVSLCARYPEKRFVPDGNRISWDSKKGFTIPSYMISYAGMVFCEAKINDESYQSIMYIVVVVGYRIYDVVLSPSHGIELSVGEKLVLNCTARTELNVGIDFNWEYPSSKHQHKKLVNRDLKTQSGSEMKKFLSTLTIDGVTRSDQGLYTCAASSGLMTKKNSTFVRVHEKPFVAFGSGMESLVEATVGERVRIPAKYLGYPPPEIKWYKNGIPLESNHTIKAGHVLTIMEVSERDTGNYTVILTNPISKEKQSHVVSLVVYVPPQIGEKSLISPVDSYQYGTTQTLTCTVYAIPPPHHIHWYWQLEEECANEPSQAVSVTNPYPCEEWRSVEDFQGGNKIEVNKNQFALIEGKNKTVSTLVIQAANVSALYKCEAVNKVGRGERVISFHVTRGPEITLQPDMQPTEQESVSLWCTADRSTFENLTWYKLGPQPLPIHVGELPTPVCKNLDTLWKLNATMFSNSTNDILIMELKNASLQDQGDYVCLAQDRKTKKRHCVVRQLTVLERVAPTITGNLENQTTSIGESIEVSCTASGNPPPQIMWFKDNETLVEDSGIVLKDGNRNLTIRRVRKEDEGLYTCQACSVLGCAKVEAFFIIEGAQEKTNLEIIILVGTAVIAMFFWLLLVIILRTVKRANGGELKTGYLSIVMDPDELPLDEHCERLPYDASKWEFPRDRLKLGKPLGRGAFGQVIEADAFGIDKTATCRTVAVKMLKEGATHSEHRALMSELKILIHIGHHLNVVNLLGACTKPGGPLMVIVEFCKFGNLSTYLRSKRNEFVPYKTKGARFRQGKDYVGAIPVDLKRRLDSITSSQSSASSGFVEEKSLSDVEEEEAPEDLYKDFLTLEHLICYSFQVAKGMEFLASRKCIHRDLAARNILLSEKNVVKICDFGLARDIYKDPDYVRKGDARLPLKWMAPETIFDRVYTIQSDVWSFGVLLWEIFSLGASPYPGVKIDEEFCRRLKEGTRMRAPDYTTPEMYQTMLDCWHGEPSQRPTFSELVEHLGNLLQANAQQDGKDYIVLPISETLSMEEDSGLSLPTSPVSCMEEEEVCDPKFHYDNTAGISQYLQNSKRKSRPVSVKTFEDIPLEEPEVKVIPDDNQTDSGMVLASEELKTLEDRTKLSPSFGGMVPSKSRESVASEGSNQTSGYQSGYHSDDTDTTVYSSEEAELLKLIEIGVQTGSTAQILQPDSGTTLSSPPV
Proto-oncogene tyrosine-protein kinase receptor Ret (Homo sapiens), sequence (P07949 whole entry, the tested form may be a part): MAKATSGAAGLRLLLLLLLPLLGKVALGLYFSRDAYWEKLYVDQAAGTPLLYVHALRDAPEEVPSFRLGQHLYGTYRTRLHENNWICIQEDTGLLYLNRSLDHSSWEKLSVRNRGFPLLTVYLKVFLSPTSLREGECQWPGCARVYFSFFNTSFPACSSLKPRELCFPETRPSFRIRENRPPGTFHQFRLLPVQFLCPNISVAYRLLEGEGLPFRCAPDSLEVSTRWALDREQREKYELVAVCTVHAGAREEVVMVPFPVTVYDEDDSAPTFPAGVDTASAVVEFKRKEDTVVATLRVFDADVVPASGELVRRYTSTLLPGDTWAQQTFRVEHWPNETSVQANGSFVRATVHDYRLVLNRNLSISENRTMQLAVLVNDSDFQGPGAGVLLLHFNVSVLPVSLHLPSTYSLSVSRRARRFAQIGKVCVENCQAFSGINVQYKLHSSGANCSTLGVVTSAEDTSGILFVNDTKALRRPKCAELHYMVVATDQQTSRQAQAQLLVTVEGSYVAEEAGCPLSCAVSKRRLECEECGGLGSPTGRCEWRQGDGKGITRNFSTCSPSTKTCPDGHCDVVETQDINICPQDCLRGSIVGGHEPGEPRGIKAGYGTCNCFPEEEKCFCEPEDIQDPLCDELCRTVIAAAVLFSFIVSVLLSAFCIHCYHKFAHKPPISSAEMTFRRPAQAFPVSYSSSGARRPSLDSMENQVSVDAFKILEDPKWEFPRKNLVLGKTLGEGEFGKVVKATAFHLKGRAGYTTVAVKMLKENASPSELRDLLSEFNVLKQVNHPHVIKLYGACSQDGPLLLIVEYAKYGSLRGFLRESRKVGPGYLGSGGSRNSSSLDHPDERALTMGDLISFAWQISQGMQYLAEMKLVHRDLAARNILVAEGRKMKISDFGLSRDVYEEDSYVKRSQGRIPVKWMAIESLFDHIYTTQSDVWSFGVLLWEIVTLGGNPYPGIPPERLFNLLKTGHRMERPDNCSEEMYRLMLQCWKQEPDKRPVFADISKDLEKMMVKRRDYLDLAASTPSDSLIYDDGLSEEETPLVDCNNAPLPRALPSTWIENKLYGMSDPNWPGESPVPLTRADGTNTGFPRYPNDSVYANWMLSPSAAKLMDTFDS

Take `CCOC(=O)c1ccc(Nc2cc(NC(=O)CCCC(=O)O)ncn2)cc1`: the inhibition was found to be 4.7% in experiment [1]; 8.4% in experiment [2]; 10.4% in experiment [3]; 7.2% in [4]; 5.5% in [5]; 11.4% in experiment [6]. In addition, the inhibition in experiment [7] was 5.6%; in experiment [8], 17.3%; in [9], 4.7%; in experiment [10], -1.4%; in experiment [11] it was 4.9%; in experiment [12], 12.7%. For the same compound, the inhibition in [13] was -1.4%.
Take `COc1ccc(Nc2cc(NC(=O)c3ccccc3)ncn2)cc1`: the inhibition in experiment [1] was -3.4%; in experiment [2], 5.6%; in [3], 2.9%; in experiment [4] it was 8.3%; in [5] it was -3.2%; in [6], 27.7%. Also, the inhibition in [7] was -1.6%; in [8], 2.6%; in experiment [9] it was 21.7%; in [10], 12.4%; in experiment [11] it was 55.8%; in experiment [12], 16.6%. The inhibition in [13] is -7.9%.
As to `O=C(O)CCCC(=O)Nc1cc(N2CCOCC2)ncn1`, the inhibition is -3% in experiment [1]; 6% in experiment [2]; 8.5% in experiment [3]; 5.9% in experiment [4]; 3.3% in [5]; 11.7% in experiment [6]. In addition, the inhibition is 5.6% in [7]; 49% in experiment [8]; 9.2% in experiment [9]; 14.4% in experiment [10]; -1.5% in experiment [11]; 16.7% in experiment [12]. Further, in experiment [13], the inhibition is 2.5%.
Take `COc1cccc(Nc2cc(Nc3cc(OC)ccc3OC)ncn2)c1`: the inhibition in experiment [1] was -2.1%; in experiment [2], 6.8%; in [3], 16.3%; in [4], 9.8%; in experiment [5], 5.4%; in experiment [6] it was 33.2%. Besides, the inhibition in experiment [7] is 4.8%; in [8], 52.3%; in experiment [9], 26.9%; in experiment [10], 7.3%; in experiment [11], -4.2%; in experiment [12] it was 47.5%. Moreover, the inhibition in [13] came out at 0%.
Turning to `O=C(O)CCCC(=O)Nc1cc(Nc2cccc(Cl)c2)ncn1`, the inhibition in [1] turned out to be 0%; in experiment [2], 9.6%; in experiment [3] it was 16.8%; in experiment [4], 16.5%; in [5], 9.2%; in [6], 83.7%. Besides, the inhibition in experiment [7] turned out to be 13.5%; in experiment [8], 8.7%; in experiment [9], 43%; in [10], 8.5%; in [11] it was 57.3%; in [12], 79.3%. Further, the inhibition in experiment [13] is -0.6%.
`COc1cccc(Nc2cc(NC(=O)CCCC(=O)O)ncn2)c1`: the inhibition in [1] was 6.8%; in [2] it was 18.8%; in experiment [3], 7.7%; in experiment [4], 21.4%; in [5], 10.5%; in experiment [6] it was 16.6%. Further, the inhibition in experiment [7] is 24%; in experiment [8], 19.8%; in [9], 8%; in experiment [10], 10.5%; in experiment [11], -1.9%; in experiment [12], 11.3%. Besides, the inhibition in [13] was -4.4%.
